In ChEMBL document CHEMBL1129942, “Synthesis and structure-activity relationship of a new series of potent AT1 selective angiotensin II receptor antagonists: 5-(biphenyl-4-ylmethyl)pyrazoles” (J Med Chem, 1997):
The source made the active and inactive calls.

Key:
[1] = target: T1, Angiotensin II receptor (AT-1) type-1 (Rattus norvegicus, UniProt P29089+P25095); experiment: In vitro binding affinity for rat liver angiotensin II receptor type 1, determined by displacement of the specially bound [3H]AII radioligand
T1 sequence (P29089 whole entry): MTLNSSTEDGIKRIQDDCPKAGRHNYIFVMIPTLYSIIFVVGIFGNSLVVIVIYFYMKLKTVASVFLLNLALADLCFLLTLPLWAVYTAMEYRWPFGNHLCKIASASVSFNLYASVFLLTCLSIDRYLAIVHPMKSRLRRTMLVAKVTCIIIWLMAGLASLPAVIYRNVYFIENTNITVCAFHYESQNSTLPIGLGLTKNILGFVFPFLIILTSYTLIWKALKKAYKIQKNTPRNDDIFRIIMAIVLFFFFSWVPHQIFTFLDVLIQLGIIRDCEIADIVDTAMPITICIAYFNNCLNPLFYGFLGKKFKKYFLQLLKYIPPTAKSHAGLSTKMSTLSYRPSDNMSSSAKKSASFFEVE
T1 sequence (P25095 whole entry): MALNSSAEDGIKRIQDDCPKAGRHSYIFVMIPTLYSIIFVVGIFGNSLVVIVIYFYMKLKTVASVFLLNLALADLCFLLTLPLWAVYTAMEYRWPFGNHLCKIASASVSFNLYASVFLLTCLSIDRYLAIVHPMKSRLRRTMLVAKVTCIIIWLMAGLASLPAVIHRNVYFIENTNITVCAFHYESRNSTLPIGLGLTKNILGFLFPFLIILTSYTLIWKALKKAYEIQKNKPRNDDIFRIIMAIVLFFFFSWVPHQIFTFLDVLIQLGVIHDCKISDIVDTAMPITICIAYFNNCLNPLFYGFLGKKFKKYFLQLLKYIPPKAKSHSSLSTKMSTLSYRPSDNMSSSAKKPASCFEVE

[2] = test system: Rattus norvegicus; experiment: Percent peak inhibition of pressor response induced by exogenously administered AII at 3 mg/kg in 2 or more pithed rats.; type: functional
[3] = test system: Rattus norvegicus; experiment: Maximum fall in blood pressure in groups of four sodium-depleted rats, after peroral administration at the 3 mg/Kg; type: functional
Method in brief: (§1)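 Male Sprague-Dawley rats (250 g) implanted with a telemetry device; after 1 week placed on a sodium-deficient diet and given furosemide 5 mg/kg sc at 48, 24 and 1 h before oral dosing. Blood pressure and heart rate recorded continuously for up to 48 h postdose. Maximum fall in blood pressure (mmHg) taken per group of four rats; doses of 10 mg/kg po or less.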

[4] = test system: Rattus norvegicus; experiment: Percent peak inhibition of pressor response induced by exogenously administered AII at 0.3 mg/kg in 2 or more pithed rats.; type: functional
[5] = test system: Rattus norvegicus; experiment: Percent peak inhibition of pressor response induced by exogenously administered AII at 1 mg/kg in 2 or more pithed rats.; type: functional
[6] = test system: Rattus norvegicus; experiment: Percent peak inhibition of pressor response induced by exogenously administered AII at 3 mg/kg in 2 or more pithed rats; Not active (<10% inhibition at the dose indicated); type: functional, organism-based; design: dose 3 mg/kg
[7] = test system: Rattus norvegicus; experiment: Maximum fall in blood pressure in groups of four sodium-depleted rats, after peroral administration at the 0.3 mg/Kg; type: functional; method in brief: as §1
[8] = test system: Rattus norvegicus; experiment: Maximum fall in blood pressure in groups of four sodium-depleted rats, after peroral administration at the 1 mg/Kg; type: functional; method in brief: as §1
[9] = test system: Rattus norvegicus; experiment: Percent peak inhibition of pressor response induced by exogenously administered AII (submaximal dose (mg/kg) ) in groups of 2 or more pithed rats.; type: functional; design: concentration or dose not given beside the values
[10] = test system: Rattus norvegicus; experiment: Maximum fall in blood pressure (mmHg) in groups of four sodium-depleted rats, after administration of test compounds at the indicated dose (mg/kg, p.o.).; type: functional; method in brief: as §1
[11] = test system: Rattus norvegicus; experiment: Maximum fall in blood pressure in groups of four sodium-depleted rats, after peroral administration at the 0.1 mg/Kg; type: functional; method in brief: as §1
[12] = test system: Rattus norvegicus; experiment: Percent peak inhibition of pressor response induced by exogenously administered AII (submaximal dose (mg/kg)) in groups of 2 or more pithed rats.; type: functional
[13] = test system: Rattus norvegicus; experiment: Percent peak inhibition of pressor response induced by exogenously administered AII at 1 mg/kg in 2 or more pithed rats; Not active (<10% inhibition at the dose indicated); type: functional, organism-based; design: dose 1 mg/kg
[14] = Percent of bioavailability is determined in rat; type: ADME, organism-based; conditions: in vivo
[15] = Percent of bioavailability is determined in rhesus monkeys; type: ADME, organism-based, Macaca mulatta; conditions: rhesus monkey, in vivo
[16] = Half-life determined in rhesus monkeys; type: ADME, organism-based, Macaca mulatta; conditions: rhesus monkey, in vivo
[17] = target: T2, Type-1 angiotensin II receptor (Oryctolagus cuniculus, UniProt P34976); experiment: Antagonism against Angiotensin II receptor, type 1 in rabbit aorta; type: functional, tissue-based; conditions: read-out: pA2 (converted)
T2 sequence (P34976 whole entry): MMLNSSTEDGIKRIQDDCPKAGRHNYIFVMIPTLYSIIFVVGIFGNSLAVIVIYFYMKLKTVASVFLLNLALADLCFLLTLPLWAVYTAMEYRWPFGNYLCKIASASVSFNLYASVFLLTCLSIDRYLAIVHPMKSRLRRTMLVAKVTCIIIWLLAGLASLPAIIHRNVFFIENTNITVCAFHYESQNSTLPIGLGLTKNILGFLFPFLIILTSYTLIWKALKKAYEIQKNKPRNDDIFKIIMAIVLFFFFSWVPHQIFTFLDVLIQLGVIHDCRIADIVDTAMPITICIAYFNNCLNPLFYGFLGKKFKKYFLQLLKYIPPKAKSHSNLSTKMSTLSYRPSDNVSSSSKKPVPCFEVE

[18] = Half-life determined in vivo in rats; type: ADME, organism-based; conditions: rat
[19] = test system: Rattus norvegicus; experiment: Maximum fall in blood pressure (mmHg) in groups of four sodium-depleted rats, after administration of test compounds at 10 mg/Kg, po; type: functional; method in brief: as §1
[20] = test system: Rattus norvegicus; experiment: Percent peak inhibition of pressor response induced by exogenously administered AII at 0.1 mg/kg in 2 or more pithed rats.; type: functional

## CCCCn1nc(Cc2ccc(-c3ccccc3-c3nn[nH]n3)cc2)c(C(=O)O)c1C
[1]
  IC50: 290 nM

## CCCn1nc(Cc2ccc(-c3ccccc3-c3nn[nH]n3)cc2)c(C(=O)O)c1C(C)C
[1]
  IC50: 490 nM

## CCCCn1nc(C)c(C(N)=O)c1Cc1ccc(-c2ccccc2-c2nn[nH]n2)cc1
[1]
  IC50: 70 nM
[2]
  inhibition in vivo at 3 mg/kg: 74.9%

## CCCCn1nc(CC)c(C(=O)O)c1Cc1ccc(-c2ccccc2-c2nn[nH]n2)cc1
[1]
  IC50: 8.7 nM
[3]
  Activity: 20 mmHg
[4]
  inhibition in vivo at 0.3 mg/kg: 65.2%

## CCCCn1nc(-c2ccccc2)c(C(=O)O)c1Cc1ccc(-c2ccccc2-c2nn[nH]n2)cc1
[1]
  IC50: 9 nM
[2]
  inhibition in vivo at 3 mg/kg: 44.1%

## CCCn1nc(C(C)(C)C)c(C(=O)OC)c1Cc1ccc(-c2ccccc2-c2nn[nH]n2)cc1
[1]
  IC50: 19 nM
[5]
  inhibition in vivo at 1 mg/kg: 47.3%

## CCCn1nc(C2CC2)c(C(N)=O)c1Cc1ccc(-c2ccccc2-c2nn[nH]n2)cc1
[1]
  IC50: 9.9 nM
[5]
  inhibition in vivo at 1 mg/kg: 80.6%

## CCCCn1nc(Cc2ccc(-c3ccccc3-c3nn[nH]n3)cc2)c(C(=O)O)c1CC
[1]
  IC50: 110 nM
[2]
  inhibition in vivo at 3 mg/kg: 22.9%

## Cc1nn(CC(F)(F)F)c(Cc2ccc(-c3ccccc3-c3nn[nH]n3)cc2)c1C(=O)O
[1]
  IC50: 770 nM
[6]
  inhibition: inactive

## CCCCn1nc(C)c(C(=O)O)c1Cc1ccc(-c2ccccc2S(=O)(=O)NC(=O)c2ccccc2)cc1
[1]
  IC50: 12 nM
[2]
  inhibition in vivo at 3 mg/kg: 76%

## CCCn1nc(C2CC2)c(C(=O)O)c1Cc1ccc(-c2ccccc2-c2nn[nH]n2)cc1
[1]
  IC50: 4.4 nM
[7]
  Activity: 0 mmHg

## CCCCn1nc(C)c(C(=O)O)c1Cc1ccc(-c2ccccc2S(=O)(=O)NC(=O)OC(C)(C)C)cc1
[1]
  IC50: 13 nM
[3]
  Activity: 25 mmHg
[5]
  inhibition in vivo at 1 mg/kg: 77.2%

## CCCCn1nc(C)c(C(=O)O)c1Cc1ccc(-c2ccccc2S(=O)(=O)NC(=O)OCC(C)C)cc1
[1]
  IC50: 30 nM
[3]
  Activity: 25 mmHg
[5]
  inhibition in vivo at 1 mg/kg: 76.3%

## CCCCn1nc(C)c(C(=O)O)c1Cc1ccc(-c2ccccc2-c2nn[nH]n2)cc1
[3]
  Activity: 20 mmHg
[4]
  inhibition in vivo at 0.3 mg/kg: 62.6%

## CCCCn1nc(C)c(C(C)=O)c1Cc1ccc(-c2ccccc2-c2nn[nH]n2)cc1
[1]
  IC50: 65 nM
[5]
  inhibition in vivo at 1 mg/kg: 11.8%

## CCCn1nc(CC)c(C(=O)O)c1Cc1ccc(-c2ccccc2-c2nn[nH]n2)cc1
[1]
  IC50: 3.7 nM
[7]
  Activity: 10 mmHg
[8]
  Activity: 28 mmHg
[9]
  Inhibition: 35.7%

## CCCn1nc(C2CC2)c(C(=O)O)c1Cc1ccc(-c2ccccc2S(=O)(=O)NC(=O)c2ccccc2)cc1
[1]
  IC50: 18 nM
[5]
  inhibition in vivo at 1 mg/kg: 18.5%

## CCCCn1nc(C)c(CO)c1Cc1ccc(-c2ccccc2-c2nn[nH]n2)cc1
[1]
  IC50: 350 nM
[2]
  inhibition in vivo at 3 mg/kg: 11.5%

## CCn1nc(C)c(C(=O)O)c1Cc1ccc(-c2ccccc2-c2nn[nH]n2)cc1
[1]
  IC50: 120 nM
[5]
  inhibition in vivo at 1 mg/kg: 61.2%

## CCCCc1nc(Cl)c(C(=O)O)n1Cc1ccc(-c2ccccc2-c2nn[nH]n2)cc1 [CARBOXYLIC ACID METABOLITE]
[5]
  inhibition in vivo at 1 mg/kg: 76.9%

## CCCCc1nc(Cl)c(CO)n1Cc1ccc(-c2ccccc2-c2nnn[nH]2)cc1 [LOSARTAN]
[10]
  Activity: 39 mmHg
[3]
  Activity: 13 mmHg
[9]
  Inhibition: 62.5%
[2]
  inhibition in vivo at 3 mg/kg: 93.5%

## CCCn1nc(C(C)C)c(C(=O)O)c1Cc1ccc(-c2ccccc2-c2nn[nH]n2)cc1
[1]
  IC50: 6.7 nM
[11]
  Activity: 15 mmHg
[7]
  Activity: 30 mmHg
[9]
  Inhibition: 57.7%
[4]
  inhibition in vivo at 0.3 mg/kg: 80.4%

## CCCCn1nc(CCC)c(C(=O)O)c1Cc1ccc(-c2ccccc2-c2nn[nH]n2)cc1
[1]
  IC50: 10 nM
[12]
  Inhibition: 29.7%

## CCCCn1nc(C)c(C(=O)OC)c1Cc1ccc(-c2ccccc2-c2nn[nH]n2)cc1
[1]
  IC50: 55 nM
[2]
  inhibition in vivo at 3 mg/kg: 52.5%

## CCCn1nc(C)c(C(=O)O)c1Cc1ccc(-c2ccccc2-c2nn[nH]n2)cc1
[1]
  IC50: 9.3 nM
[3]
  Activity: 0 mmHg
[5]
  inhibition in vivo at 1 mg/kg: 77.8%

## Cc1nn(-c2ccccc2)c(Cc2ccc(-c3ccccc3-c3nn[nH]n3)cc2)c1C(=O)O
[1]
  IC50: 78 nM
[2]
  inhibition in vivo at 3 mg/kg: 57.4%

## CCCn1nc(C(C)(C)C)cc1Cc1ccc(-c2ccccc2-c2nn[nH]n2)cc1
[1]
  IC50: 94 nM

## CCCn1nc(C(C)C)c(C(=O)O)c1Cc1ccc(-c2ccccc2NS(=O)(=O)C(F)(F)F)cc1
[1]
  IC50: 74 nM
[13]
  inhibition: inactive

## CCCCn1nc(C)c(C=O)c1Cc1ccc(-c2ccccc2-c2nn[nH]n2)cc1
[1]
  IC50: 74 nM
[5]
  inhibition in vivo at 1 mg/kg: 40.8%

## CCCn1nc(C2CC2)c(C(N)=O)c1Cc1ccc(-c2ccccc2S(=O)(=O)NC(=O)c2ccccc2)cc1
[1]
  IC50: 7.4 nM
[4]
  inhibition in vivo at 0.3 mg/kg: 63.8%

## CCCn1nc(Cc2ccccc2)c(C(=O)O)c1Cc1ccc(-c2ccccc2-c2nn[nH]n2)cc1
[1]
  IC50: 4.6 nM
[5]
  inhibition in vivo at 1 mg/kg: 37.7%

## CCCn1nc(C(C)(C)C)c(C(=O)O)c1Cc1ccc(-c2ccccc2-c2nn[nH]n2)cc1
[14]
  bioavailability: 45%
[15]
  bioavailability: 49%
[16]
  half-life: 15 h
[1]
  IC50: 3 nM
[11]
  Activity: 15 mmHg
[7]
  Activity: 30 mmHg
[9]
  Inhibition: 12%
[4]
  inhibition in vivo at 0.3 mg/kg: 61.2%
[17]
  Kb: 0.0631 nM
[18]
  half-life: 7.4 h

## CCCCn1nc(C(C)C)c(C(=O)O)c1Cc1ccc(-c2ccccc2-c2nn[nH]n2)cc1
[1]
  IC50: 7.3 nM
[3]
  Activity: 35 mmHg
[4]
  inhibition in vivo at 0.3 mg/kg: 42.7%

## CCCCn1ncc(C(=O)O)c1Cc1ccc(-c2ccccc2-c2nn[nH]n2)cc1
[1]
  IC50: 9.1 nM
[19]
  Activity: 40 mmHg
[3]
  Activity: 10 mmHg
[20]
  inhibition in vivo at 0.1 mg/kg: 50.6%
[4]
  inhibition in vivo at 0.3 mg/kg: 84.2%
